Experimental data published in BindingDB's records for doi:10.1021/jm950682e (Institute De Recherches Servier, 1996).
Numbered stars: 1 amine (or outer) side, 2 acyl side, 3 side chain; on linkers, the order of the positions; unused ones are H or OH. Square brackets hold non-standard residues; d marks the D form. Peptide text beside a SMILES is read from it. * marks the point of attachment. Pentanoyl(5-guanidino) = NC(N)=NCCCCC(=O)*; NH(CH2)9CO = O=C(CCCCCCCCCN[*:1])[*:2]; Oic = O=C(O)[CH]1C[CH]2CCCC[CH]2N1; Tic = O=C(O)[CH]1Cc2ccccc2CN1; 2Thi = N[CH](Cc1cccs1)C(=O)O; X2 = N=C(N)NCCCCCC(=O)*; GABA = NCCCC(=O)O

Biological target: T1, B2 bradykinin receptor (Oryctolagus cuniculus, UniProt Q28642)
T1 sequence (Q28642 whole entry): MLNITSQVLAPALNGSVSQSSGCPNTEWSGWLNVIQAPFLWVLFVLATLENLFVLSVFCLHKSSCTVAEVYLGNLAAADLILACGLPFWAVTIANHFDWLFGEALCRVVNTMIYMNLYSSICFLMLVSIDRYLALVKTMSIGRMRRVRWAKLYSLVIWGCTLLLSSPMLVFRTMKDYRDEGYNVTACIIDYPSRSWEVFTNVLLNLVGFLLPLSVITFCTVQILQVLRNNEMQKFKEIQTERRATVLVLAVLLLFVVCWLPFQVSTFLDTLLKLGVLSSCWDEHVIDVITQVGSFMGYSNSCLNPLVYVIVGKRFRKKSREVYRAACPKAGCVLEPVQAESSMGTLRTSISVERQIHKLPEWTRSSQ
Experiment: In vitro antagonistic activity against kinin-induced rabbit jugular vein contraction.
Method in brief: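 Rabbit jugular vein rings (B2 tissue), reference KCl 60 mM contraction then 45 min rest; antagonist, usually 10-7, 10^-6 and 10^-5 M, incubated 45 min before cumulative bradykinin; one curve per ring; pA2 by Tallarida's method with Schild slope constrained to unity, or pKB from EC50 ratio when activity appeared only at 10^-5 M.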

Structure (SMILES): N=C(N)NCCCC(NC(=O)C1CC2CCCCC2N1C(=O)C1Cc2ccccc2CN1C(=O)C(Cc1ccccc1)NC(=O)CCCN)C(=O)O (stereo not given) (H-[GABA]F[Tic][Oic]R-OH; configuration not given here)
- Kd: 363 nM

Structure (SMILES): N=C(N)NCCCC(NC(=O)C1CC2CCCCC2N1C(=O)C1Cc2ccccc2CN1C(=O)C(Cc1cccs1)NC(=O)CCCN)C(=O)O (stereo not given) (H-[GABA][2Thi][Tic][Oic]R-OH; configuration not given here)
- Kd: 251 nM

Structure (SMILES): N=C(N)NCCCCCC(=O)NC(Cc1cccs1)C(=O)N1Cc2ccccc2CC1C(=O)N1C(C(=O)NC(CCCNC(=N)N)C(=O)O)CC2CCCCC21 (stereo not given) (X2-[2Thi][Tic][Oic]R-OH; configuration not given here)
- Kd: 3390 nM

Structure (SMILES): N=C(N)NCCCC(NC(=O)C1CC2CCCCC2N1C(=O)C1Cc2ccccc2CN1C(=O)C(Cc1cccs1)NC(=O)CCCCCCCCCN)C(=O)O (stereo not given) ({NH(CH2)9CO}-[2Thi][Tic][Oic]R-OH; configuration not given here)
- Kd: 468 nM

Structure (SMILES): N=C(N)NCCCCC(=O)NC(Cc1cccs1)C(=O)N1Cc2ccccc2CC1C(=O)N1C(C(=O)NC(CCCNC(=N)N)C(=O)O)CC2CCCCC21 (stereo not given) ({Pentanoyl(5-guanidino)}-[2Thi][Tic][Oic]R-OH; configuration not given here)
- Kd: 3020 nM
